For data set [1], the system named is Influenza A virus. The experiment in a line: Antiviral activity against Influenza A virus (A/Puerto Rico/8/1934(H1N1)) infected in MDCK cells assessed as decrease in viral titers at 50 ug/ml added during adsorption stage and measured 24 hrs post infection by HA assay. Type of data set: functional, organism-based. Summed up: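 MDCK cells were infected at high moi (≈3.0 PFU/cell). Virus-containing supernatants were serially diluted 2-fold and mixed with an equal volume of 1% chicken red blood cells. After 60 min at 4 °C, wells were scored for button sedimentation versus opaque agglutination to give titers.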

The nature of data set [2]: Cumulative drug excretion in mouse feces at 0.5 mg/kg, iv administered as single dose measured after 72 hrs. Type of data set: ADME, organism-based. The conditions noted are these: faeces, read-out: Drug excretion. A digest of the protocol: (§1)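 Single oral (gavage, 0.5% CMC-Na) or iv (tail vein, PEG400) dosing was given to male Kunming mice or Sprague Dawley rats held in metabolic cages. Urine and feces were collected at intervals to 72 h. Feces were dried, ground and homogenized in water (1:9 w/v). Samples were precipitated with acetonitrile containing internal standard and analysed by LC-MS/MS.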

The nature of data set [3]: Cumulative drug excretion in rat feces at 3.5 mg/kg, po administered as single dose measured after 72 hrs. Type of data set: ADME, organism-based. The conditions noted are these: faeces, read-out: Drug excretion. A digest of the protocol:
as §1

The nature of data set [4]: Half life in rat at 3.5 mg/kg , po administered as single dose. Type of data set: ADME, organism-based. The conditions noted are these: in vivo. Summed up: (§2)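 Male Kunming mice (20-25 g) and male Sprague Dawley rats (180-220 g) were fasted 12 h before dosing. Oral dosing was by gavage as a suspension in 0.5% sodium carboxymethyl cellulose; iv dosing was via tail vein in PEG400. Serial plasma samples were taken to 24 h, protein-precipitated with acetonitrile plus N-CH3 internal standard, and quantified by LC-MS/MS (n=3). Bioavailability = AUCoral/AUCiv.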

The test system of data set [5] is Influenza A virus. The data set can be described thus: Antiviral activity against Influenza A virus (A/Puerto Rico/8/1934(H1N1)) infected in MDCK cells assessed as inhibition of virus-induced cytopathic effect incubated for 48 hrs by crystal violet staining based assay. Type of data set: functional, organism-based. A digest of the protocol:
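MDCK cells were infected at MOI 0.1, the inoculum was removed, and compounds were added in triplicate. After 48 h the cells were fixed in 4% formaldehyde (20 min, RT) and stained with 0.1% crystal violet (30 min). Dye was solubilized in methanol and read at 570 nm.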

Data set [6] has as its system Influenza A virus. The experiment in a line: Antiviral activity against Influenza A virus (A/Puerto Rico/8/1934(H1N1)) infected in Kunming mouse assessed as decrease in pulmonary viral titers at 5 to 10 mg/kg/day, po starting 4 hrs after viral challenge and continued for 4 days by plaque assay. Type of data set: functional, organism-based. A digest of the protocol: (§3)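 Four-week-old female Kunming mice were infected intranasally with PR8 (500 PFU/mouse in 40 µL PBS), randomized, and dosed once daily orally or intranasally. On day 4 the mice were euthanized; lungs were removed, weighed, homogenized in PBS, and titrated by plaque assay.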

The nature of data set [7]: Cumulative drug excretion in mouse urine at 0.5 mg/kg, iv administered as single dose measured after 72 hrs. The class given is ADME, organism-based. The conditions noted are these: read-out: Drug excretion. A digest of the protocol:
as §1

Data set [8] has as its system Influenza A virus. The data set can be described thus: Antiviral activity against luciferase tagged Influenza A virus H5N1 pseudovirus infected in MDCK cells assessed as reduction in virus infection at 50 ug/ml using compound pre-treated virus for infection and measured after 48 hrs by luciferase reporter gene assay. The class given is functional, organism-based. Summed up: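 MDCK cells infected with luciferase-expressing H5N1 HA/NA pseudotyped HIV-based virus were treated with compound under four different treatment regimens. Infection was quantified by firefly luciferase glow assay.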
(Reporter assays use an easily measured gene product as a stand-in for the process of interest.)

Data set [9] is described as follows: Half life in rat at 0.35 mg/kg /kg, iv administered as single dose. The class given is ADME, organism-based. The conditions noted are these: in vivo. A digest of the protocol: as §2
Data set [10] is described as follows: Tmax in rat at 3.5 mg/kg , po administered as single dose. The class given is ADME, organism-based. The conditions noted are these: in vivo. A digest of the protocol: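 Male Kunming mice (20–25 g) and male SD rats (180–220 g) were fasted 12 h before dosing. Compound was suspended in 0.5% CMC-Na and given by gavage (5 mg/kg mice, 3.5 mg/kg rats), or dissolved in PEG400 and given iv via tail vein (0.5 mg/kg mice, 0.35 mg/kg rats). Plasma was sampled from 5 min to 24 h and analysed by LC-MS/MS (n=3). F = AUCoral/AUCiv.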

Data set [11] concerns the target Hemagglutinin (Influenza A virus (A/Puerto Rico/8/1934(H1N1))) (UniProt P03452). The data set can be described thus: Inhibition of trypsin-mediated cleavage of Influenza A virus (A/Puerto Rico/8/1934(H1N1)) Hemagglutinin (HA0) at 50 ug/ml incubated for 30 mins by Coomassie blue fast staining and SDS-PAGE gel based trypsin susceptibility assay. A digest of the protocol: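 About 5 µg PR8 HA protein was preincubated with about 50 µg/ml compound for 30 min at RT; controls received 2% DMSO. Samples were acidified with 1 M sodium acetate pH 5.0 (one kept at pH 7.0) for 20 min at 37 °C, then neutralized with 200 mM Tris pH 8.5. TPCK-trypsin was added at 1:50 by mass for 30 min at 37 °C. Samples were run on non-reducing 12% SDS-PAGE with Coomassie staining.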

In data set [12] the test system is Influenza A virus. The data set can be described thus: Antiviral activity against Influenza A virus (A/Puerto Rico/8/1934(H1N1)) infected in Kunming mouse assessed as improvement in body weight at 5 to 10 mg/kg/day, po starting 4 hrs after viral challenge and continued for 7 days and measured up to day 14 by plaque assay. The class given is functional, organism-based. A digest of the protocol: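 Groups of 10 female Kunming mice were infected intranasally with PR8 (1000 PFU/mouse) on day 0 and dosed once daily for seven days. Weight and clinical signs were recorded daily. Mice losing more than 25% of pre-infection weight were scored dead and euthanized; survivors were killed on day 14.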

For data set [13], the system named is Influenza A virus. The data set can be described thus: Antiviral activity against Influenza A virus (A/Puerto Rico/8/1934(H1N1)) infected in Kunming mouse assessed as decrease in pulmonary viral titers at 20 to 40 ug/day dosed intranasally starting 4 hrs after viral challenge and continued for 4 days by plaque assay. The class given is functional, organism-based. A digest of the protocol:
as §3

The nature of data set [14]: Toxicity in Kunming mouse assessed as effect on LDH level at 5 to 10 mg/kg/day, po for 7 days. The class given is organism-based. As to conditions: in vivo, 168 h. Summed up:
(§4)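 Male Kunming mice (20–25 g) received compound orally at 5 or 10 mg/kg/day, suspended in 0.5% sodium carboxymethyl cellulose, once daily for 7 days; controls received vehicle. Serum was collected under isoflurane 24 h after the last dose. AST, ALT, CR, BUN, LDH, CK and CK-MB were measured with commercial kits.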

Another data set has as its system Influenza A virus H3N2. The experiment in a line: Antiviral activity against Influenza A virus H3N2 (A/swine/Minnesota/02719/2009) infected in MDCK cells incubated for 3 days by crystal violet staining based plaque assay. The class given is functional, organism-based. As to conditions: 72 h. A digest of the protocol:
(§5)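 Confluent MDCK monolayers were exposed to 10-fold serial virus dilutions for 1 h at 37 °C, then washed. The overlay was DMEM with 1.5% agarose, 0.02% DEAE-dextran and 1 µg/ml TPCK-trypsin. After 3 days at 37 °C in 5% CO2, cells were fixed with 0.05% glutaraldehyde, stained with 1% crystal violet in 20% ethanol, and plaques were counted.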

Data set [15] in a line: AUC (0 to t) in rat at 0.35 mg/kg /kg, iv administered as single dose. The class given is ADME, organism-based. The conditions noted are these: in vivo. Summed up:
as §2

The nature of data set [16]: Cumulative drug excretion in mouse feces at 5 mg/kg, po administered as single dose measured after 72 hrs. Type of data set: ADME, organism-based. As to conditions: faeces, read-out: Drug excretion. A digest of the protocol: as §1
Data set [17] is described as follows: Toxicity in Kunming mouse assessed as effect on CK-MB level at 5 to 10 mg/kg/day, po for 7 days. Type of data set: organism-based. The conditions noted are these: in vivo, 168 h. Summed up: as §4
Data set [18] deals with Influenza A virus. The data set can be described thus: Antiviral activity against Influenza A virus Virginia/ATCC1/2009 infected in MDCK cells incubated for 3 days by crystal violet staining based plaque assay. Type of data set: functional, organism-based. The conditions noted are these: Virginia/ATCC1/2009, MDCK, 72 h. Summed up:
as §5

Molecules are shown by their SMILES. The source made the active and inactive calls. The calls are words filed in the database; no cut-off is given here.

Hemagglutinin (Influenza A virus (A/Puerto Rico/8/1934(H1N1))), sequence (P03452 whole entry): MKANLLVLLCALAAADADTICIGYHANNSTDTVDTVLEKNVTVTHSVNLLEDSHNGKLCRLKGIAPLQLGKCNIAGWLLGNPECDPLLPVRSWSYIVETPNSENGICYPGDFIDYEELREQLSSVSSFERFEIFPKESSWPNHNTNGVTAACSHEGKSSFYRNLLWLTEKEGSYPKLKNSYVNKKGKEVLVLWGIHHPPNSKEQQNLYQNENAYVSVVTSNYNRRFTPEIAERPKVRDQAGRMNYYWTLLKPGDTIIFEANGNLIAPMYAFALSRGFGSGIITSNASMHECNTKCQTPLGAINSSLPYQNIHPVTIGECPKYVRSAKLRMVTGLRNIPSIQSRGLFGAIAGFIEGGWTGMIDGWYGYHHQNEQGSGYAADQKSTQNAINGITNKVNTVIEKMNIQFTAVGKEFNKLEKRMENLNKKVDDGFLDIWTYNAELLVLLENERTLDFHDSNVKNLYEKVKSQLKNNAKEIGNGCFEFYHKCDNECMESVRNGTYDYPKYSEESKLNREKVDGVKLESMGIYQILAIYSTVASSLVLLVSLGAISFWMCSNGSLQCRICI

As a reminder, the half-life is how long it takes for the measured level to halve. Read a high half-life as slow loss. By IC50 is commonly meant the point on the concentration scale where inhibition reaches its midpoint. The Tmax is the time from dosing to the highest level. One may read the AUC(0-t) as the area under the concentration-time curve up to a stated or last time point. A higher AUC(0-t) goes with more exposure. For the compound `CC(=O)c1cc(C)c(O)c(Cc2[nH]c3ccccc3c2Cc2c(O)c(C)cc(C(C)=O)c2O)c1O`, the result with Influenza A virus [1], with Influenza A virus [6], with Influenza A virus [12] and with Influenza A virus [13] was Active. The dose excreted at 72 h came to 29.1% in data set [2], 96.4% in data set [3], 0.3% in data set [7] and 38.4% in data set [16]. The results for the half-life in data set [4] and in data set [9] were 3.3 h and 4.8 h, respectively. Besides, the IC50 is 26.4 µM in the data set with Influenza A virus [5], below 13 µg/mL with Influenza A virus H3N2 and below 13 µg/mL in the data set on Influenza A virus [18]. In the data set on Influenza A virus [8], the inhibition entry is “Active”. Moreover, in data set [10], the time of peak concentration (Tmax) was 4.3 h. Besides, the inhibition result in data set [11] is “inactive”. Also, the Activity result in data set [14] and in data set [17] was “Non-Toxic” each time. In data set [15], this compound came in with an AUC(0-t) of 10100 ng·h/mL.

Source of the values: ChEMBL document CHEMBL4619773, “Chemoreactive-Inspired Discovery of Influenza A Virus Dual Inhibitor to Block Hemagglutinin-Mediated Adsorption and Membrane Fusion” (J Med Chem, 2020).
